Mdm2 ligase inh = inhibitors of human Mdm2 E3 ubiquitin ligase; cell-based MDM2 ubiquitination luciferase reporter, 2 h; 0 = plate control, 100 = twice control, blank-subtracted; 210,000 tested, 0.11% active; Q00987; signal enhancement, % at 5 µM;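 active = signal enhancement of 30% or more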;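 also: luminescence tracks abundance of the self-degrading MDM2-luciferase fusion protein; higher signal means inhibition of MDM2 E3 ligase activity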
Target sequence (Q00987 whole entry, looked up, the tested form may be a part): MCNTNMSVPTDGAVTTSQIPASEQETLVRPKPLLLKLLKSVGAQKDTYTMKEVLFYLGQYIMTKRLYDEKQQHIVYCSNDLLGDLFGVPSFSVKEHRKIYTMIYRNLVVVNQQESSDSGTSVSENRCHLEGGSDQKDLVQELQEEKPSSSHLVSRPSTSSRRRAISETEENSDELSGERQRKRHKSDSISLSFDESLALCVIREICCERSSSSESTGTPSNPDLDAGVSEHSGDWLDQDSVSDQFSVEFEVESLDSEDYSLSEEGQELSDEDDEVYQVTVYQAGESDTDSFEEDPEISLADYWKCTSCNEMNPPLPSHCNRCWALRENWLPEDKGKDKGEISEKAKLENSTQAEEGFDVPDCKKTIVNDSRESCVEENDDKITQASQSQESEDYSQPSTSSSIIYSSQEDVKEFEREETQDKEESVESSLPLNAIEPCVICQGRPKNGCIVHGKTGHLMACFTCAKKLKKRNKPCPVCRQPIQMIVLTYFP
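Test system: mammalian cells stably expressing self-ubiquitinating, self-degrading MDM2 E3–luciferase fusion; Amount: 2000 cells in each well; Medium: DMEM; Schedule: 4 h settle plus 2 h compound, 37 °C; Technique: SteadyLite luciferase luminescence after 15 min room-temperature reagent incubation; Benchmarks: plate control and blank wells.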
NPY2 pot ag = human NPY-Y2 potentiation or agonism, primary screen; P49146; cells expressing NPY-Y2, potentiator/agonist read-out; activation, % at 3.6 µM; 220,000 tested, 0.45% active; AID 1359; in the data active = activation above about 27%;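 also: cells stimulated with NPY near EC25 plus isoproterenol at EC100; 0% = vehicle plus submaximal agonist and 100% = vehicle plus saturating agonist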
NPY Y1 blocker = blocks the human neuropeptide Y Y1 receptor; AID 1040; inhibition, % at 3.6 µM; HEK293-CNG Y1 cells, membrane potential fluorescence; NPY at EC95, then isoproterenol; 200,000 tested, 1% active;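 active = inhibition above the campaign mean inhibition of all tested compounds plus 3 SD, cut at about 20% in these data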;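 also: 0% = DMSO wells given NPY plus isoproterenol and 100% = isoproterenol alone without NPY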
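Benchmarks – high control isoproterenol alone, low control NPY with isoproterenol · Material – HEK293 Y1/CNG channel cell line · Times – dye 3 h, compound 60 min room temperature, stimulation 45 min · Probe or stimulus – NPY (25 nM), isoproterenol (1 µM), Ro 20-1724 (25 µM) · Evaluation – % inhibition of NPY effect · Signal – fluorescence, membrane potential probe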
NPY Y2 blocker = antagonists of human neuropeptide Y receptor Y2; P49146; NPY-Y2 expressing cells, antagonist mode; inhibition, % at 2.7 µM; 140,000 tested, 0.99% active; in the data active = inhibition above about 17%;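 also: 0% = vehicle with agonist challenge and 100% = reference antagonist with challenge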
NPY-Y1 PAM-ag = potentiators or agonists of human neuropeptide Y receptor Y1; P25929; NPY-Y1 expressing cells, potentiator/agonist activation; activation, % at 3.6 µM; 220,000 tested, 0.37% active; in the data active = activation above about 33%, passing the limit was not always enough;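 also: cells stimulated with NPY at EC10 then isoproterenol at EC100; 0% = low agonist plus stimulus and 100% = saturating agonist plus stimulus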
Measles CPE = protection of cells from measles virus | Measles virus-infected cells, CPE protection, absorbance | protection (pct of control), % at 4 µM | 140,000 tested, 1.5% active | AID 841; in the data active = protection mostly above about 24%, no sharp cut-off; inactive = mostly below about 26%
Starred values were filed as active, the others as inactive; / = no result shown. The list is not random: actives were taken first. Their share in the collection is about 2.8%.

SMILES	Mdm2 ligase inh	NPY2 pot ag	NPY Y1 blocker	NPY Y2 blocker	NPY-Y1 PAM-ag	Measles CPE
Cc1cc(NC(=O)c2c(F)cccc2F)n(-c2nc3ccccc3[nH]2)n1	-10	-6	-1	8	-17	5
FC(F)Sc1nc(-c2ccccc2)c(-c2ccccc2)n1C(F)F	-7	-2	4	9	-8	34*
CN(C)c1ccc(N=C/C=C2/N(C)c3ccccc3C2(C)C)cc1	-16	10	-1	2	5	12
c1ccc(-c2c[n+]3c(n2-c2ccccc2)CCC3)cc1	-10	4	/	/	9	/
CCCc1nn(C)c2c1C(c1ccncc1)C(C#N)=C(N)O2 (stereo unspecified)	-9	-16	-1	0	21	40*
CCCC(=O)Nc1c(C(=O)OCC)[nH]c2ccccc12	-4	-3	-1	1	8	39*
COc1ccc2c(c1)c(C(O)CN1CCN(Cc3ccc4c(c3)OCO4)CC1)c(C)n2C (stereo unspecified)	-11	15	6	9	-11	11
Cc1ccc(-n2ncc(C(=O)Nc3ccc(Cl)cc3)c2C2CCNCC2)cc1C	-16	-18	20*	/	-14	/
Cc1ccccc1OCc1nc(-c2ccc(NC(=O)c3ccco3)cc2)no1	-3	-34	-1	1	-45	71*
COc1ccc(C(c2nnnn2C2CCCC2)N2CCc3ccccc3C2)cc1OC (stereo unspecified)	-10	-19	17	9	-29	14
N#C/C(=C\c1ccccc1)c1nc2ncccc2[nH]1	-26	2	-2	1	12	56*
Cc1ccccc1OCC(O)Cn1c(=N)n(Cc2ccccc2)c2ccccc21 (stereo unspecified)	-13	-17	/	/	-3	/
c1ccc(CCn2nnnc2CN2CCCc3ccccc32)cc1	-20	2	10	4	-28	16
Cn1c(=O)[nH]c(NC2CCCCC2)c(N=O)c1=O	-3	6	1	0	5	41*
COc1ccccc1CNC(=O)c1ccccc1N	-13	-1	-1	0	16	37*
O=S(=O)(c1cnc(Cl)c(Cl)c1)N1CCCc2ccccc21	-9	14	-2	3	-1	10
O=C(NC(Cc1ccccc1)c1nc2ccccc2[nH]1)c1ccc(Cl)c([N+](=O)[O-])c1 (stereo unspecified)	-14	40*	-4	0	47*	7
O=C(OCC(=O)N1CCN(C(=O)c2ccco2)CC1)C1=COCCO1	-1	6	2	0	-14	23*
CS(=O)(=O)Nc1cccc(C(=O)CC2(O)C(=O)Nc3ccc(Br)cc32)c1 (stereo unspecified)	-6	18	0	1	32	34*
N#Cc1ccc(CSc2nnc(Cc3cccs3)n2Cc2ccco2)cc1	-15	-23	23*	17	-34	18
Nc1nc(C2CCCCC2)cs1	-8	14	-1	2	-9	7
Cc1ccc(C(O)(C(=O)NN(C(=O)c2ccccc2)c2ccccc2)c2ccc(C)cc2)cc1	-16	3	59*	48*	-16	6
CCCOc1ccc(C(=O)N2CCCC2C(=O)O)cc1 (stereo unspecified)	-20	9	1	-2	-2	23
Cc1cc(C)c2c(c1)cc(C)c1nnc(SCC(=O)Nc3ccc(S(=O)(=O)N4CCCCC4)cc3)n12	-4	20	-2	1	19	50*
COc1ccc(CCNC(=O)CN(C)S(=O)(=O)c2cccs2)cc1OC	-17	-6	0	2	-13	36*
SMILES	Mdm2 ligase inh	NPY2 pot ag	NPY Y1 blocker	NPY Y2 blocker	NPY-Y1 PAM-ag	Measles CPE
c1ccc2c(c1)OCC(c1nnc3sc(-c4cnccn4)nn13)O2 (stereo unspecified)	-11	-3	7	3	-2	8
CCCCNc1n[n+](C)c(-c2cccc(C)c2)s1	35*	/	/	/	/	/
O=C1C2C3C=CC(O3)C2C(=O)N1CC(O)c1ccccc1 (stereo unspecified)	-16	-13	0	0	0	17
CCOC(=O)/C=C/C(=O)Nc1ccccc1-c1ccccc1NC(=O)/C=C/C(=O)OCC	39*	-9	5	3	1	9
NC1=NC(c2ccccc2)N=C(Nc2ccccc2)N1 (stereo unspecified)	-7	0	/	/	-7	/
O=C(O)c1ccc(S(=O)(=O)Nc2cccc(CP(=O)(c3ccccc3)c3ccccc3)c2)cc1	-4	-15	/	/	2	/
O=C(CSc1nnc(COc2ccccc2)o1)N1CCN(c2ccccc2)CC1	/	0	4	2	-2	9
O=C(CN1CCOCC1)NCc1ccccc1	-23	-16	3	4	-9	14
O=C(COc1ccc(Cl)cc1)NCCSCc1ccccc1Cl	-4	-29	19	16	-29	15
CCOC(=O)C1Cc2c([nH]c3ccccc23)CN1 (stereo unspecified)	-6	10	5	1	0	42*
CC1=NN(c2ccccc2)C(=O)/C1=C\C=C1\N(C)c2ccccc2C1(C)C	-9	29	-9	-3	3	59*
CC(NS(=O)(=O)c1ccc(Br)cc1)C(c1cccs1)N1CCN(C)CC1 (stereo unspecified)	-12	-6	4	3	-3	27*
Cc1cc(C)n2c(=O)c3ccc(Cl)cc3nc2c1C#N	-6	5	3	/	7	/
Cc1c(N=C2NC(=O)C(CC(=O)Nc3ccccc3)S2)c(=O)n(-c2ccccc2)n1C (stereo unspecified)	-21	7	-3	-3	20	38*
COc1cccc(N2CCN(Cc3nnnn3C3CCCCC3)CC2)c1	16	5	-1	/	16	/
O=C(N/N=C/c1c[nH]c2ccccc12)c1ccncc1	8	-2	2	1	7	25
Cc1ccnc(NC(=O)COc2ccc3oc4c(c3c2)CCCC4)c1	-8	-7	21*	11	-31	28
COCCN1C(=O)N[C@@H](CCc2ccccc2)C(C(C)=O)=C1C	/	5	0	1	-5	33
CCCCn1c(=N)n(CC(O)COc2cccc(C)c2)c2ccccc21 (stereo unspecified)	-2	-22	31*	54*	-26	2
CC(C(=O)Nc1ccccc1)N(c1cccc(Cl)c1)S(C)(=O)=O (stereo unspecified)	4	6	3	/	13	/

Bioassay records (PubChem BioAssay)
